The source made the active and inactive calls. No cut-off for these calls is given here.
Legend:
Histone deacetylase 1 [1] = target: T1, Histone deacetylase 1 (Homo sapiens, UniProt Q13547); assay: Inhibition of recombinant human HDAC1 using Z-(Ac)-Lys-AMC as substrate incubated for 40 mins by fluorescence based assay
Histone deacetylase 2 = Histone deacetylase 2 (Homo sapiens, UniProt Q92769); assay: Inhibition of HDAC2 (unknown origin)
Histone deacetylase 8 = target: T2, Histone deacetylase 8 (Homo sapiens, UniProt Q9BY41); assay: Inhibition of HDAC8 (unknown origin)
T2 sequence (Q9BY41 whole entry): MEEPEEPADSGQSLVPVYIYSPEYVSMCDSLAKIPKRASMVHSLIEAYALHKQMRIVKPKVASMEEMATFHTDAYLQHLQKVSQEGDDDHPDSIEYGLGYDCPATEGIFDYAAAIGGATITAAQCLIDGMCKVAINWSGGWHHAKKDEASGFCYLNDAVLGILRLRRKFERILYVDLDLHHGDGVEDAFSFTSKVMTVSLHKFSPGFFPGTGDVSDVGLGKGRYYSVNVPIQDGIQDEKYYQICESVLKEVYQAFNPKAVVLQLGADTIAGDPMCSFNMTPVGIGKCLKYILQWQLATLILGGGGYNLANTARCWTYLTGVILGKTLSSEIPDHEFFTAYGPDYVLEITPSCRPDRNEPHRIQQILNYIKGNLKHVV

[2] = target: T3, Protein deacetylase HDAC6 (Homo sapiens) (UniProt Q9UBN7); assay: Binding affinity to HDAC6 in human MGC803 cells assessed as increase in thermal stability at 4 uM after 6 hrs by CETSA; type: cell-based; conditions: MGC-803
T3 sequence (whole entry): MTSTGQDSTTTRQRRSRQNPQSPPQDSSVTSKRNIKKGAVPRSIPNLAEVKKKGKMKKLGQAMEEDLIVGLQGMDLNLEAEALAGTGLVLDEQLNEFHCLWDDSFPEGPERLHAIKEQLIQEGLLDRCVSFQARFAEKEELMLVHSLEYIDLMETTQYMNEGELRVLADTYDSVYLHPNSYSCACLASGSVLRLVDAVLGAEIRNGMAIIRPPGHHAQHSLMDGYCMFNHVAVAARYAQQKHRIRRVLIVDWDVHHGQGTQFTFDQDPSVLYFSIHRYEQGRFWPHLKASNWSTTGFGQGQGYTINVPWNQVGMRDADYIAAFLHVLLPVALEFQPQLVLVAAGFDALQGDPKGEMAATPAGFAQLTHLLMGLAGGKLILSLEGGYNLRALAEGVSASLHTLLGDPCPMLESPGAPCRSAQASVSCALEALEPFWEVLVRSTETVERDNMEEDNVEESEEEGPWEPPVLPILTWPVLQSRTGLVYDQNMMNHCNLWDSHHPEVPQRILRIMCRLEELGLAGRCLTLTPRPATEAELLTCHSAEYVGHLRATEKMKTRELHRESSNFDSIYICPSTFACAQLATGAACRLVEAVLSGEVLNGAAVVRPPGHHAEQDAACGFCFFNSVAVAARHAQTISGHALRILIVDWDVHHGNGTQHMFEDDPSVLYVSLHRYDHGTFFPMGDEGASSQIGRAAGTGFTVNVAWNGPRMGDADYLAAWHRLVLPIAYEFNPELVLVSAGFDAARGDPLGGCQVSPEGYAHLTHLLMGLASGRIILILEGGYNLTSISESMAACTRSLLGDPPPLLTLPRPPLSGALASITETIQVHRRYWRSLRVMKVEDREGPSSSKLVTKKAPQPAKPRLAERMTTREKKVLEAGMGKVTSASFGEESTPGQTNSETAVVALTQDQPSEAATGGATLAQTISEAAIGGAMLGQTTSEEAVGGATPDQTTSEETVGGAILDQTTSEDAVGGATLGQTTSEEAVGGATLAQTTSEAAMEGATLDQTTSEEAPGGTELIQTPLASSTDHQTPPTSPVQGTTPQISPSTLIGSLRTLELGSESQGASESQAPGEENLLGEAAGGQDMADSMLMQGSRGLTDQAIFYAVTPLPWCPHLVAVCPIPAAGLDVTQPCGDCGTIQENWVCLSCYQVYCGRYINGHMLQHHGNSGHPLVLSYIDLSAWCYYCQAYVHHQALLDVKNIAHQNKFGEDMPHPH
Summary of the method: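 MGC803 grown 24 h in 6-well plates, then exposed to DMSO or 4 µM compound for 6 h. Cells resuspended in ice-cold PBS and split into 6 tubes. Lysed by repeated freeze-thaw, heated 3 min across a 44 to 54 °C gradient. Soluble HDAC6 in the supernatant read by Western blot.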

MGC-803 [3] = assay: Induction of apoptosis in human MGC803 cells assessed as late apoptotic cells at 4 uM measured after 48 hrs by Annexin-V FITC/PI staining based flow cytometry (reference value: 2.74%); type: functional
MGC-803 [4] = assay: Induction of apoptosis in human MGC803 cells assessed as early apoptotic cells at 8 uM measured after 48 hrs by Annexin-V FITC/PI staining based flow cytometry (reference value: 0.19%); type: functional
MGC-803 [5] = assay: Induction of apoptosis in human MGC803 cells assessed as downregulation of Bcl2 expression after 48 hrs by Western blotting analysis; type: functional, cell-based; conditions: dose 2-8 µM
Summary of the method: (§1)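 MGC803 cells treated for 48 h, then lysed (0.1% SDS, 150 mM NaCl, 25 mM Tris-HCl, 1% deoxycholate, 1% NP-40, 1% PMSF). Protein quantified by BCA and resolved on 8–10% SDS-PAGE onto PVDF. Blocked in 5% milk, primary antibodies overnight at 4 °C, HRP secondary, ECL. GAPDH, total α-tubulin and H3 as references. Mean ± SD of three experiments.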

MGC-803 [6] = assay: Induction of apoptosis in human MGC803 cells assessed as increase in caspase-9 expression after 48 hrs by Western blotting analysis; type: functional, cell-based; conditions: dose 2-8 µM; summary of the method: as §1
[7] = Acute toxicity in C57BL/6 mouse assessed as mortality at 2 g/kg, po administered via gavage measured up to 14 days; type: organism-based; conditions: in vivo, 2000 mg/kg, 336 h, time <=14 day
Summary of the method: (§2)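 Mice aged 8-10 weeks, 20 females and 20 males, split into two groups: vehicle control (0.5% CMC-Na) or a single oral gavage dose of 2000 mg/kg. Animals were fed and observed normally for 14 days, recording body weight, mortality and behaviour. Heart, liver, spleen, lung and kidney sections were then fixed, embedded and H&E stained.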

[8] = Acute toxicity in C57BL/6 mouse assessed as liver tissue damage at 2 g/kg, po administered via gavage measured up to 14 days by HE staining based assay; type: organism-based; conditions: in vivo, 2000 mg/kg, 336 h, time <=14 day; summary of the method: as §2
[9] = Acute toxicity in C57BL/6 mouse assessed as lung tissue damage at 2 g/kg, po administered via gavage measured up to 14 days by HE staining based assay; type: organism-based; conditions: in vivo, 2000 mg/kg, 336 h, time <=14 day; summary of the method: as §2
[10] = Acute toxicity in C57BL/6 mouse assessed as kidney tissue damage at 2 g/kg, po administered via gavage measured up to 14 days by HE staining based assay; type: organism-based; conditions: in vivo, 2000 mg/kg, 336 h, time <=14 day; summary of the method: as §2
[11] = target: T3, Protein deacetylase HDAC6 (Homo sapiens); conditions: Sf9, dose 100.0 nM, time 40.0 min
Histone deacetylase 1 [12] = target: T1, Histone deacetylase 1; conditions: dose 100.0 nM, time 40.0 min

T1 sequence (Q13547 whole entry): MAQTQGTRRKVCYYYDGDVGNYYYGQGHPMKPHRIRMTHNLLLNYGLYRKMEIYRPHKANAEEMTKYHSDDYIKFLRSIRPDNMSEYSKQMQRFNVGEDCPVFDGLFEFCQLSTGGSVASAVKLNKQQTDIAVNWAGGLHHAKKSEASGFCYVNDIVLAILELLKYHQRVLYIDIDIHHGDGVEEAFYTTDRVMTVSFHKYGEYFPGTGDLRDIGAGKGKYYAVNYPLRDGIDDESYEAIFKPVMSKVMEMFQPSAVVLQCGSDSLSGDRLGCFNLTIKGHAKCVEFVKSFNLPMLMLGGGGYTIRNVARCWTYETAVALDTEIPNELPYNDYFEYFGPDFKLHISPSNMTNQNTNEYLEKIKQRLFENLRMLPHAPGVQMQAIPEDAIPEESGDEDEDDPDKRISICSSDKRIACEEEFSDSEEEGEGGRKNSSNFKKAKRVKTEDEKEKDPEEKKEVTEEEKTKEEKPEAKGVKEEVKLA
Sequence of Histone deacetylase 2 (Q92769 whole entry): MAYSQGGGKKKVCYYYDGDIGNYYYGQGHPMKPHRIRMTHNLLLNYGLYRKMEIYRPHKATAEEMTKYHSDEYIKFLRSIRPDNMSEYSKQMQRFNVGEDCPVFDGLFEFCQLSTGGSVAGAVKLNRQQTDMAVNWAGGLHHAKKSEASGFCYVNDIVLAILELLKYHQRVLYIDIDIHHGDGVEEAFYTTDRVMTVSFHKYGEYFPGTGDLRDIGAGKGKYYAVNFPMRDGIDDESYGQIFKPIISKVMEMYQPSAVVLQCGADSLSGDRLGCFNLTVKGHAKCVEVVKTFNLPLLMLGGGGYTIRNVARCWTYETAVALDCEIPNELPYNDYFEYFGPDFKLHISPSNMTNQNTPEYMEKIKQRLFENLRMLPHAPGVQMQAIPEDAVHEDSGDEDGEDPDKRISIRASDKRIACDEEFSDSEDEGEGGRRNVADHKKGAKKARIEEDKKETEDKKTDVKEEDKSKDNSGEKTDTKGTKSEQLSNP

SMILES: Cc1ccc(-c2nc(CNc3ccc(C(=O)NO)cc3)n(-c3ccccc3)n2)s1
- IC50 (Histone deacetylase 1 [1]): 3940 nM
- IC50 (Histone deacetylase 2): 224 nM
- IC50 (Histone deacetylase 8): 349 nM
- Activity [2]: Active
- Activity (MGC-803 [3]): 15.5%
- Activity (MGC-803 [4]): 8.76%
- Activity (MGC-803 [5]): Dose-Dependent Effect
- Activity (MGC-803 [6]): Dose-Dependent Effect
- Activity [7]: Non-Toxic
- Activity [8]: Non-Toxic
- Activity [9]: Non-Toxic
- Activity [10]: Non-Toxic
- inhibition [11]: 79.7%
- inhibition (Histone deacetylase 1 [12]): 30.1%

From ChEMBL document CHEMBL4811252, “Identification of novel 1,3-diaryl-1,2,4-triazole-capped histone deacetylase 6 inhibitors with potential anti-gastric cancer activity” (Eur J Med Chem, 2021)
